Measured values published in ChEMBL document CHEMBL2440043, “Synthesis and structure-activity relationship of 2-phenyliminochromene derivatives as inhibitors for aldo-keto reductase (AKR) 1B10” (Bioorg Med Chem, 2013).

Assays:
[1] = biological target: T1, Aldo-keto reductase family 1 member B1 (Homo sapiens, UniProt P15121); experiment: Inhibition of human recombinant N-terminal His6-tagged AKR1B1 expressed in Escherichia coli by fluorescence assay in presence of NADPH
[2] = biological target: T2, Aldo-keto reductase family 1 member B10 (Homo sapiens, UniProt O60218); experiment: Inhibition of human recombinant N-terminal His6-tagged AKR1B10 expressed in Escherichia coli by fluorescence assay in presence of NADPH
Target sequence in this assay (O60218 whole entry): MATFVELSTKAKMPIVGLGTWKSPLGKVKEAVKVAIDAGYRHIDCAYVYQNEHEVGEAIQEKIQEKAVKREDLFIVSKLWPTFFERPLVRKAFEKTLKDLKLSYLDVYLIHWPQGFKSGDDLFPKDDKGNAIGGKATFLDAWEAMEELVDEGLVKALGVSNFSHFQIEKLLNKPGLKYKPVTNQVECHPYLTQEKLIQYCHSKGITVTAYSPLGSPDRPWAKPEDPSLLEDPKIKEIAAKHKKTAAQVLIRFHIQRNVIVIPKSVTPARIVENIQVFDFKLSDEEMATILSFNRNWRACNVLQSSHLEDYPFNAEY

[3] = biological target: T2, Aldo-keto reductase family 1 member B10; experiment: Inhibition of human recombinant N-terminal His6-tagged AKR1B10 expressed in Escherichia coli at 10000 nM by fluorescence assay in presence of NADPH
Target sequence in this assay (O60218 whole entry, looked up): as the sequence (O60218 whole entry) above

[4] = biological target: T1, Aldo-keto reductase family 1 member B1; experiment: Inhibition of human recombinant N-terminal His6-tagged AKR1B1 expressed in Escherichia coli at 10000 nM by fluorescence assay in presence of NADPH
[5] = biological target: Aldo-keto reductase family 1 member B10 (Homo sapiens, UniProt O60218, Q303S); experiment: Competitive inhibition of human recombinant AKR1B10 Q303S mutant expressed in Escherichia coli using geraniol as substrate by double-reciprocal plot analysis in presence of NADP+
Summary of the method: (§1)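 Purified enzyme from E. coli, assayed by NADP⁺-linked geraniol oxidation at 25 °C. NADPH formation was read by fluorescence (ex 340 nm, em 455 nm). NADP⁺ was saturating at 0.25 mM, with five geraniol concentrations (25–200 μM) and three inhibitor concentrations. Ki came from replots of the slopes and intercepts of double-reciprocal plots; mean of at least three determinations.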

[6] = biological target: T2, Aldo-keto reductase family 1 member B10; experiment: Competitive inhibition of wild-type human recombinant N-terminal His6-tagged AKR1B10 expressed in Escherichia coli using geraniol as substrate by double-reciprocal plot analysis in presence of NADP+; summary of the method: as §1
Target sequence in this assay (O60218 whole entry): as above

[7] = biological target: Aldo-keto reductase family 1 member B10 (Homo sapiens, UniProt O60218, W220Y); experiment: Competitive inhibition of human recombinant AKR1B10 W220Y mutant expressed in Escherichia coli using geraniol as substrate by double-reciprocal plot analysis in presence of NADP+
Summary of the method: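 Trp220Tyr mutant purified from E. coli; geraniol oxidation with saturating NADP⁺ (0.25 mM) at 25 °C, followed by NADPH fluorescence (ex 340 nm, em 455 nm). Five geraniol levels (50–800 μM) were tested at three inhibitor concentrations. Ki came from slope and intercept replots of double-reciprocal plots; mean of at least three determinations.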

Aldo-keto reductase family 1 member B10 (Homo sapiens, UniProt O60218, Q303S), sequence (O60218 whole entry Q303S): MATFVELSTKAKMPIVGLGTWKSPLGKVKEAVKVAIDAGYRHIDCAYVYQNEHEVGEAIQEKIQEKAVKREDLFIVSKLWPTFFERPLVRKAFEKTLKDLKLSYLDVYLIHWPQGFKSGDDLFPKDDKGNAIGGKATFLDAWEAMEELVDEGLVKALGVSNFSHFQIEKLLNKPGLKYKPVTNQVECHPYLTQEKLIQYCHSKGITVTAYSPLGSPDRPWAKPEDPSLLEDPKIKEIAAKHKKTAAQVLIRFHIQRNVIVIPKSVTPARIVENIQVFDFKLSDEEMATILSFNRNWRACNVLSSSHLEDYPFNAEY
Aldo-keto reductase family 1 member B10 (Homo sapiens, UniProt O60218, W220Y), sequence (O60218 whole entry W220Y): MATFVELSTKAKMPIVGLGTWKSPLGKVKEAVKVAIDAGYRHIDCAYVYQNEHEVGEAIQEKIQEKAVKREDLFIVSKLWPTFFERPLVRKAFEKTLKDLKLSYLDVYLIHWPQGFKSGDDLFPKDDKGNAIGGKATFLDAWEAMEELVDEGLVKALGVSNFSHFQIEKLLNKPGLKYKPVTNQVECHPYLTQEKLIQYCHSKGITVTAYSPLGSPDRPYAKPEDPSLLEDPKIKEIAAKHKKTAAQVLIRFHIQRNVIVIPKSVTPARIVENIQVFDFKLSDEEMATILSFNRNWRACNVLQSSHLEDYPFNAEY

Row | SMILES | IC50 [1] [nM] | IC50 [2] [nM] | further results
1 | COc1ccc(/N=c2\oc3cc(O)ccc3cc2C(=O)NCCCO)cc1 | 29 | 8.8 | –
2 | O=C(Nc1ccccn1)c1cc2ccc(O)cc2o/c1=N\c1ccccc1 | 34 | 12 | –
3 | COc1ccc(/N=c2\oc3cc(O)ccc3cc2C(=O)NC(C)C)cc1 | 6.7 | 9.7 | –
4 | CCCCNC(=O)c1cc2ccc(O)cc2o/c1=N\c1ccc(OC)cc1 | 28 | 18 | –
5 | COc1ccc(/N=c2\oc3ccccc3cc2C(=O)Nc2ccccn2)cc1 | – | – | inhibition [4]: < 30%
6 | COc1ccc(/N=c2\oc3cc(O)ccc3cc2C(=O)NC2CCCCC2)cc1 | 27 | 11 | –
7 | COc1ccc(/N=c2\oc3cc(O)ccc3cc2C(=O)NCCO)cc1 | 20 | 11 | –
8 | COc1ccc(/N=c2\oc3cc(O)ccc3cc2C(=O)NCc2ccccc2)cc1 | 24 | 4.7 | Ki [5]: 3.8 nM; Ki [6]: 1.3 nM; Ki [7]: 51 nM
9 | COc1ccc(/N=c2\oc3cc(O)ccc3cc2C(=O)NCC(C)C)cc1 | 28 | 16 | –
10 | O=C(O)Cc1ccc(/N=c2\oc3cc(O)ccc3cc2C(=O)Nc2ccccn2)cc1 | 20 | 13 | –

Second part, led by results:

Row | IC50 [1] [nM] | IC50 [2] [nM] | SMILES | further results
11 | > 10000 | > 10000 | COc1ccc(/N=c2\oc3ccc(O)cc3cc2C(=O)Nc2ccccn2)cc1 | inhibition [3]: < 30%; inhibition [4]: < 30%
12 | > 10000 | > 10000 | COc1ccc(/N=c2\oc3c(O)cccc3cc2C(=O)Nc2ccccn2)cc1 | inhibition [3]: < 30%; inhibition [4]: < 30%
13 | 25 | 14 | O=C(Nc1ccccn1)c1cc2ccc(O)cc2o/c1=N\c1ccc(Br)cc1 | –
14 | > 10000 | – | COc1ccc(/N=c2\oc3cccc(O)c3cc2C(=O)Nc2ccccn2)cc1 | inhibition [4]: < 30%
15 | 19 | 7.6 | O=C(O)c1ccc(/N=c2\oc3cc(O)ccc3cc2C(=O)Nc2ccccn2)cc1 | –
16 | 12 | 13 | O=C(Nc1ccccn1)c1cc2ccc(O)cc2o/c1=N\c1ccc(I)cc1 | –
17 | 26 | 8.6 | Cc1ccc(/N=c2\oc3cc(O)ccc3cc2C(=O)Nc2ccccn2)cc1 | –
18 | 24 | 6.8 | O=C(Nc1ccccn1)c1cc2ccc(O)cc2o/c1=N\c1ccc(O)cc1 | –
